Published values of several laboratories.
CYP3A4: Cytochrome P450 3A4 (CYP3A4, Homo sapiens, UniProt P08684)

Structure (SMILES)	tested on	test	system	conditions	measurement	result
COc1ccc2c(c1)C[C@]1(OC)C(=O)/C(=C(O)\C=C\c3ccccc3)C(=O)C[C@]1(OC)O2	RAW264.7	cell growth or viability, MTT		15 µM, 24 h	viability	92.8%
CNC(=O)n1ccc2cc(Oc3ccnc(NC(=O)c4ccc(C5CCN(CCO)CC5)cc4)c3)c(OCCOC)cc21			human, plasma	oral, 35 mg, single dose, fasted, healthy volunteers	Vd/F	11800 L
CC(=O)OC[C@@]1(COC(=O)c2ccccc2)O[C@H]1/C=C\COC(=O)c1ccccc1	RAW264.7	cell growth or viability, MTT		15 µM, 24 h	viability	99.8%
CN(C)c1ncnc2c1ncn2[C@@H]1O[C@H](CCl)[C@@H](NC(=O)[C@@H](CSC(c2ccccc2)c2ccccc2)NC(=O)OC(C)(C)C)[C@H]1O	Vero	cell growth or viability, MTT			CC50	67.4 µM
NC(=S)NN=Cc1ncccc1N			human, plasma	oral	Vd/F	223 L
Cc1ccc(C(=O)Nc2ccc(CN3CCN(C)CC3)c(C(F)(F)F)c2)cc1C#Cc1cnc2[nH]ncc2c1			human, plasma	oral, 20 mg, healthy volunteers	Vd/F	8220 L
COc1ccc2[nH]c([S+]([O-])Cc3ncc(C)c(OC)c3C)nc2c1 (centres unmarked)	CYP3A4	enzyme activity, inhibitor		30 µM, 1 h, pH 7.4	inhibition	50 to 60%
Cn1cc(Nc2nc(N)nc(-c3cccc(-n4ccc5cc(C6CC6)cc(F)c5c4=O)c3CO)n2)cn1			human, plasma	oral, 900 mg, single dose, fasted, suspension	Vd/F	212 L
Cl.[2H]C([2H])([2H])CC(=O)c1cnc(NC(=O)C2CC2)cc1Nc1cccc(-c2ncn(C([2H])([2H])[2H])n2)c1OC			human, plasma	oral, 10 mg, multiple doses, once daily, fasted	Vd/F	167 L
CC(=O)O[C@@]12CO[C@@H]1C[C@H](O)[C@@]1(C)C(=O)[C@H](O)C3=C(C)[C@@H](OC(=O)[C@H](O)[C@@H](NC(=O)OC(C)(C)C)c4ccccc4)C[C@@](O)([C@@H](OC(=O)c4ccccc4)[C@H]21)C3(C)C			male Kunming mouse, lung	oral, 20 mg/kg	Cmax	142 ng/g
CCN1CCN(Cc2ccc(NC(=O)c3ccc(C)c(NC(=O)c4cncc(-c5cccs5)c4)c3)cc2C(F)(F)F)CC1			mouse, plasma	intraperitoneal, 30 mg/kg, single dose	Cmax	716 ng/mL
COCCCOc1ccnc(C[S+]([O-])c2nc3ccccc3[nH]2)c1C (centres unmarked)	CYP3A4	enzyme activity, inhibitor		30 µM, 1 h, pH 7.4	inhibition	50 to 60%
COc1ccc2c(c1)C[C@H]1[C@@H](OC(=O)c3ccccc3)[C@H](OC(C)=O)C(COC(=O)c3ccccc3)=C[C@H]1O2	RAW264.7	cell growth or viability, MTT		15 µM, 24 h	viability	91.9%
COc1cc(O)c2c(c1)C(=O)c1cc(C)cc(O)c1C2=O	CYP3A4	enzyme activity, inhibitor	human, liver microsomes	pH 7.4, testosterone probe	Ki	6.07 µM
